Each structure is given as a SMILES string.

One data set addresses T1, CYP1A2 (Homo sapiens, UniProt P05177).
T1 sequence (P05177 2-516 limits assumed): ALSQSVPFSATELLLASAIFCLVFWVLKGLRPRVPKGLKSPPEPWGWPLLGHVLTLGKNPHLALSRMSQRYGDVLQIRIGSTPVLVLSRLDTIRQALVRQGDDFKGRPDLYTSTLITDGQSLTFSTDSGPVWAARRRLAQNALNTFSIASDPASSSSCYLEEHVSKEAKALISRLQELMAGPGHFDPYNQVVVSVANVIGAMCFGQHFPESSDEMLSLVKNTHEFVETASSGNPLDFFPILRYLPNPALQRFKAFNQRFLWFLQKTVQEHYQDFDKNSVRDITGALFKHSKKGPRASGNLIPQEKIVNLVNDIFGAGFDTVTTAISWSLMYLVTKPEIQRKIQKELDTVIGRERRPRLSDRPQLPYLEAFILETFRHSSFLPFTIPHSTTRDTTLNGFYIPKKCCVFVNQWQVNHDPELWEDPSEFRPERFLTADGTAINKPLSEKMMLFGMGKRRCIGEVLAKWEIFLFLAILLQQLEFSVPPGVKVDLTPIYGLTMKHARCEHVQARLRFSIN
Put plainly: Metabolic stability phenotyping with recombinantly expressed CYPs. It is filed as in vitro ADME. To be noted: for half-life at 1 μM: human, recombinant CYP1A2, pH 7.4. The procedure, abridged:
(§1)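 Each recombinant human CYP at 100 pmol/ml with 1 μM test compound in potassium phosphate pH 7.4, 3.33 mM MgCl2. Prewarmed 10 min at 37 °C, then started with NADPH regenerating system; no-NADPH buffer controls. Aliquots at 0–45 min quenched in methanol with buspirone internal standard. MS peak-area ratios gave ln(ratio)-vs-time slope, converted to T1/2. Duplicates.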

The target of a further data set is CYP2D6 (Homo sapiens, UniProt P10635). Described as above. It counts as in vitro ADME. As to conditions: recombinant CYP2D6, pH 7.4. The procedure, abridged:
as §1

For the next data set, the target named is CYP3A4 (Homo sapiens, UniProt P08684). The description is as above. It counts as in vitro ADME. As to conditions: recombinant CYP3A4, pH 7.4. The procedure, abridged: as §1
Chain of CYP3A4 (P08684 2-503 limits assumed): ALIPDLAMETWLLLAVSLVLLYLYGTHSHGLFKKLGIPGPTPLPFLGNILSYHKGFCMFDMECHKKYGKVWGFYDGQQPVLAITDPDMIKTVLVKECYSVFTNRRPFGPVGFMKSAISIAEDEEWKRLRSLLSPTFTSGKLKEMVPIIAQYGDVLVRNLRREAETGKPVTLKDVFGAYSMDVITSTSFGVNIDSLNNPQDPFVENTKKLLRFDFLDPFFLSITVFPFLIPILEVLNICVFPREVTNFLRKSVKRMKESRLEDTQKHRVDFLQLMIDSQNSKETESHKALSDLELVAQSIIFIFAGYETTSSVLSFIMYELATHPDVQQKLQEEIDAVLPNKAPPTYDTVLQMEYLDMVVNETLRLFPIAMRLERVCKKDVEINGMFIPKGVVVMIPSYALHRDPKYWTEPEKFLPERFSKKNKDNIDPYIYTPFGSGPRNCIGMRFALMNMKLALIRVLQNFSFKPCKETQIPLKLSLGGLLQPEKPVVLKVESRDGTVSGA
Data set [1] addresses T2, human CYP2A13 (Homo sapiens, UniProt Q16696).
T2 sequence (Q16696 with tags, fused parts or gaps limits assumed): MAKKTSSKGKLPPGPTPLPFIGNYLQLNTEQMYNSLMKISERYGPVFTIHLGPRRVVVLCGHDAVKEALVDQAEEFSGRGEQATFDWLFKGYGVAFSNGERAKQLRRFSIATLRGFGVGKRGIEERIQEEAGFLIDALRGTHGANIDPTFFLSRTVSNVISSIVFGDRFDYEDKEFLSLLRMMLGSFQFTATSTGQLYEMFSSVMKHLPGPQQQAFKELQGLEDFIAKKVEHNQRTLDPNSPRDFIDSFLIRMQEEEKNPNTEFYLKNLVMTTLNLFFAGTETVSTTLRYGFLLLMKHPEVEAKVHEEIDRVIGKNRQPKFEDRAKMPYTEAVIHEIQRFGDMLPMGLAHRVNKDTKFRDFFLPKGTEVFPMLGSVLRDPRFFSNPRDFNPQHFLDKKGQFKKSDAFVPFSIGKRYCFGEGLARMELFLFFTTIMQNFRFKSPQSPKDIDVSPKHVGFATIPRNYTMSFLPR
Put plainly: Coumarin metabolism assay.

For another data set, the system named is CYP2A6 / CYP2A13. Put plainly: Coumarin metabolism assay. To be noted: human, pH 7.4, probe coumarin (7-hydroxylation), Selectivity Ki (2A6)/ Ki (2A13), ratio of the CYP2A6 value to the CYP2A13 value.
The target in data set [2] is T3, human CYP2A13 (Homo sapiens, UniProt Q16696).
T3 sequence (Q16696 25-494): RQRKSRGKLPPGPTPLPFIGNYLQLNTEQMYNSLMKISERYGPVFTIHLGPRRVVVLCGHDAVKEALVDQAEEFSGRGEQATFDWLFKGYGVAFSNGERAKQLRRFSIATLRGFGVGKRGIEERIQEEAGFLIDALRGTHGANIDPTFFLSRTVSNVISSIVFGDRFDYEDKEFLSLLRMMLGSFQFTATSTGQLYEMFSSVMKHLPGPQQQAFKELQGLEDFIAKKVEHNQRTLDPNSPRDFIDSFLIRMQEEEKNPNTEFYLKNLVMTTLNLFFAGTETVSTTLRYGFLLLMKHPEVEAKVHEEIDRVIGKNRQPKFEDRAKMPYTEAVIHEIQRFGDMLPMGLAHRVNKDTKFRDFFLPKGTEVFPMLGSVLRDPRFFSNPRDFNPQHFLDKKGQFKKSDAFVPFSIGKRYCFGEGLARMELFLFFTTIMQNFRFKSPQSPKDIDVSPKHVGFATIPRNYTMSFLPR
Kind of data set: Spectral ligand binding assay. To be noted: for Spectral shift type 2A13: UV/Vis difference spectra.

Data set [3] is described as follows: Metabolic stability in lung microsomes. It is filed as in vitro ADME, male Sprague-Dawley rat. To be noted: for half-life at 1 μM / microsomal CLint at 1 μM: male, Sprague-Dawley, rat, lung microsomes, pH 7.4; for Percent Loss of Substrate: rat lung microsomes, 1 μM, 20-minute incubation. The procedure, abridged:
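Pooled liver or lung microsomes (male B6C2F1 mouse, male Sprague-Dawley rat, human) at 1.0 mg protein/ml in 50 mM potassium phosphate pH 7.4, 3 mM MgCl2, 1 mM EDTA. […] Stopped at 0, 5, 10, 20 min with acetonitrile containing antipyrene, then LC/MS/MS. Single-exponential kel gave T1/2. CLint = kel × incubation volume/mg protein.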

The nature of data set [4]: Metabolic stability in wild type mouse lung microsomes. It is filed as in vitro ADME. To be noted: pH 7.4. The procedure, abridged: (§2)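 Microsomes from B6 Cyp2a(4/5)bgs-null (CYP2A/CYP2B knockout) or side-by-side wild-type mouse lung and liver, at 0.1 mg protein/ml. Buffer was 50 mM potassium phosphate pH 7.4, 3 mM MgCl2, 1 mM EDTA. […] Parent loss by LC/MS/MS. Single-exponential kel converted to T1/2; CLint = kel × volume/mg protein.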

Data set [5] can be described thus: Metabolic stability in wild type mouse liver microsomes. It is filed as in vitro ADME. To be noted: pH 7.4. The procedure, abridged: as §2
A general note: Microsomes from liver hold many membrane-bound enzymes, among them those of drug oxidation.

Data set [6] can be described thus: Metabolic stability in knockout mouse liver microsomes. It is filed as in vitro ADME. The method in brief:
as §2

Data set [7] is described as follows: Metabolic stability in knockout mouse lung microsomes. It counts as in vitro ADME. The procedure, abridged:
as §2

Setting [8] is: Kd 2A13, spectral titration, ≥ = minimal Kd value.
Setting [9] is: B6 Cyp2a(4/5)bgs-Null, mouse, liver microsomes from knockout mice, pH 7.4.
[10] abbreviates: B6 Cyp2a(4/5)bgs-Null, mouse, lung microsomes from knockout mice, pH 7.4.

Chain of CYP2D6 (P10635 whole entry): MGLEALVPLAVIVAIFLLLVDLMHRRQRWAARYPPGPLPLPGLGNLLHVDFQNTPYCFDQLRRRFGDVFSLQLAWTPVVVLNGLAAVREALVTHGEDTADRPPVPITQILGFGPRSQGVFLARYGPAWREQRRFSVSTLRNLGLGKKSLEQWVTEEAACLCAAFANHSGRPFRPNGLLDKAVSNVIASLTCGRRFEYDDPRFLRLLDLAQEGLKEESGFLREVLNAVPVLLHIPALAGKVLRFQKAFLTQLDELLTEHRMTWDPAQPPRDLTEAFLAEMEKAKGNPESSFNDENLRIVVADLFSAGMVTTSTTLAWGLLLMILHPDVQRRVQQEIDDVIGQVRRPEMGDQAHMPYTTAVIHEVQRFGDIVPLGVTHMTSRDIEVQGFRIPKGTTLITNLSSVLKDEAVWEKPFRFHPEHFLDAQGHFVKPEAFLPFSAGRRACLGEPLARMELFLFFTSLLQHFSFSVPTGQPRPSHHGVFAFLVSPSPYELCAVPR

Usually half-life stands for the time needed for the level to fall by half in the phase considered. Broadly, the Ki is the equilibrium dissociation constant of an inhibitor or competing ligand from its target. The Kd is a measure of binding affinity in units of concentration. In general, microsomal CLint refers to the capacity of the preparation to metabolise the compound, expressed as a volume cleared per time. A higher microsomal CLint goes with rapid turnover. Regarding `Clc1ccccc1CN1CCOCC1` [Compound 3, 4-(2-chlorobenzyl)morpholine], the half-life at 1 μM came out at 38.6 h on CYP1A2, 1.02 h at CYP2D6, 0.55 h on CYP3A4 and 2.4 min in data set [3]. In addition, the “Average T1/2 CYP1A2” value at CYP1A2 (recombinant enzyme 100 pmol/ml, 1 μM compound) is listed as “essentially no loss”. This compound also displayed a Ki at human CYP2A13 [1] of 39.7 ± 4.3 µM. The selectivity ratio at 10 min with CYP2A6 / CYP2A13 was at least 25. The compound also showed a Kd at human CYP2A13 [2] (setting [8]) of 5.9 ± 3.4 µM. Moreover, the “Spectral shift type 2A13” value on human CYP2A13 [2] is on record as “I”. Besides, the microsomal CLint at 1 μM in data set [3] was 283 µL/min/mg. Besides, the “Percent Loss of Substrate” value in [3] was determined as 99.8%.

In the case of `Fc1cccc(Cl)c1CN1CCOCC1` [Compound 7, 4-(2-chloro-6-fluorobenzyl)morpholine], the half-life at 1 μM on CYP1A2 turned out to be 20.2 h; in data set [4], 2.07 h; on CYP2D6 it was 1.3 h; in data set [5], 1.22 h; on CYP3A4, 0.417 h; in data set [6] (setting [9]) it was 2.12 h. In addition, the results for the half-life at 1 μM in data set [7] (setting [10]) and in data set [3] were 11.2 h and 1.5 min, respectively. Further, the microsomal CLint at 1 μM in data set [4] stood at 55.7 µL/min/mg; in [5], 95.3 µL/min/mg; in data set [6] (setting [9]) it was 54.8 µL/min/mg; in data set [7] (setting [10]) it was 10.4 µL/min/mg; in data set [3] it was 478 µL/min/mg. At human CYP2A13 [1], this compound showed a Ki of 38.1 µM. Moreover, the selectivity ratio at 10 min with CYP2A6 / CYP2A13 worked out at 7.5. Besides, the Kd at human CYP2A13 [2] (setting [8]) was 5.2 µM; on human CYP2A13 [2] (Kd CYP2A13, follow-up titration of HTS hit, Figure 1D), about 2 µM. Also, the “Spectral shift type 2A13” value at human CYP2A13 [2] was “I”. For the same compound, in [6] (0.1 mg/ml protein), the “increase in metabolic stability, transgenic vs wild type liver microsomes” value is reported as 1.7 fold. Besides, the “increase in metabolic stability, transgenic vs wild type lung microsomes” value in [7] (0.1 mg/ml protein) was determined as 5 fold. In data set [3], the “Percent Loss of Substrate” value turned out to be 100%.

These data come from PMC3781598 (Pharmaceutical research, 2013).
